This is an account of results in ChEMBL document CHEMBL3621102, “Structure-activity study of quinazoline derivatives leading to the discovery of potent EGFR-T790M inhibitors” (Eur J Med Chem, 2015).

Active and inactive are the calls of the source. The rule behind the calls is not given here.

Series [1] has as its target Epidermal growth factor receptor (Homo sapiens, UniProt P00533). Description: Inhibition of EGFR (unknown origin) by ELISA method. For orientation: An ELISA detects its analyte on a solid surface through an enzyme-linked reagent.
Series [2] deals with NCI-H1975. Nature of the series: Antiproliferative activity against human NCI-H1975 cells assessed as growth inhibition. In kind it is functional. The essentials: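 NCI-H1975 cells were grown in RPMI with 1 mM sodium pyruvate, 10% FBS and 1% penicillin-streptomycin, under humidified 5% CO₂ at 37 °C. Growth inhibition was read as GI₅₀.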
Series [3] relates to NCI-H1975. Description: Antitumor activity against human NCI-H1975 cells xenografted in BALB/c mouse assessed as tumor growth inhibition at 50 mg/kg po, qd for 21 days. In kind it is functional, organism-based. The essentials:
(§1)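 Athymic mice received 2 × 10⁶ tumour cells subcutaneously in the right flank. At 100–300 mm³ they were randomised to control and treatment groups (n = 6); controls received vehicle alone. Tumour volume = length × width²/2 and RTV = Vt/V0.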
A general note: In xenograft studies the graft and the host belong to different species.

Series [4] can be described thus: AUC (0 to 24 hrs) in Sprague-Dawley rat at 1 mg/kg, iv by LC/MS/MS method. Further details: time < 24 hr, dose 1 mg/kg, route intravenous. The settings on record: in vivo. Type of series: ADME, organism-based. The essentials:
(§2)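 Male Sprague-Dawley rats (n = 3) dosed once at 1 mg/kg iv via tail vein, or once at 5 mg/kg by oral gavage, using the same formulation. Serial blood samples were taken over 24 h. Plasma levels were measured by LC/MS/MS (C18 column, 10 mM ammonium formate-0.1% formic acid water/methanol 10/90, ESI positive). Parameters were derived by noncompartmental analysis.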

A short description of series [5]: AUC (0 to infinity) in Sprague-Dawley rat at 1 mg/kg, iv by LC/MS/MS method. The settings on record: in vivo. Further details: dose 1 mg/kg, time infinity, route intravenous. Type of series: ADME, organism-based. The essentials:
as §2

Series [6] can be described thus: Mean residence time in Sprague-Dawley rat at 1 mg/kg, iv incubated for 24 hrs by LC/MS/MS method. In kind it is ADME, organism-based. The settings on record: in vivo. The essentials: as §2
A short description of series [7]: Elimination half-life in Sprague-Dawley rat at 1 mg/kg, iv incubated for 24 hrs by LC/MS/MS method. In kind it is ADME, organism-based. The settings on record: in vivo, read-out: beta t1/2 (converted). Put shortly: as §2
Series [8] in a line: Clearance in Sprague-Dawley rat at 1 mg/kg, iv incubated for 24 hrs by LC/MS/MS method. The settings on record: in vivo. In kind it is ADME, organism-based. The essentials: as §2
Series [9] in a line: Apparent volume of distribution in Sprague-Dawley rat at 1 mg/kg, iv incubated for 24 hrs by LC/MS/MS method. Type of series: ADME, organism-based. The settings on record: in vivo, read-out: Vd(app). Put shortly: as §2
Series [10] is described as follows: Bioavailability in Sprague-Dawley rat at 1 mg/kg, iv incubated for 24 hrs by LC/MS/MS method. In kind it is ADME, organism-based. The settings on record: in vivo. Put shortly:
as §2

Series [11] deals with NCI-H1975. Nature of the series: Antitumor activity against human NCI-H1975 cells xenografted in BALB/c mouse assessed as tumor growth inhibition at 4 mg/kg po, qd for 21 days. Type of series: functional, organism-based. Put shortly:
as §1

Series [12] deals with Mus musculus. Nature of the series: Toxicity in NCI-H1975 xenografted BALB/c mouse assessed as body weight loss at 4 mg/kg po, qd for 21 days. In kind it is organism-based. The settings on record: in vivo, 504 h. The essentials: (§3)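 Athymic mice bearing subcutaneous right-flank xenografts (2 × 10⁶ cells, dosed at 100–300 mm³; n = 6 per group; vehicle controls). Health was observed daily and body weight measured on indicated days. Body weight change (%) = (Wt/W0 − 1) × 100 against predosing weight, given as group mean ± SEM.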

Series [13] relates to Mus musculus. Nature of the series: Toxicity in NCI-H1975 xenografted BALB/c mouse assessed as induction of weakness at 4 mg/kg po, qd for 21 days. Type of series: organism-based. The settings on record: in vivo, 504 h. Put shortly:
as §3

Series [14] concerns Mus musculus. Description: Toxicity in NCI-H1975 xenografted BALB/c mouse assessed as induction of lethargy at 4 mg/kg po, qd for 21 days. The settings on record: in vivo, 504 h. In kind it is organism-based. Put shortly: as §3
Series [15] relates to Mus musculus. Nature of the series: Toxicity in NCI-H1975 xenografted BALB/c mouse assessed as induction of eye disease at 4 mg/kg po, qd for 21 days. Type of series: organism-based. The settings on record: in vivo, 504 h. The essentials:
as §3

Series [16] concerns Mus musculus. Description: Toxicity in NCI-H1975 xenografted BALB/c mouse assessed as induction of exfoliative skin disorder at 4 mg/kg po, qd for 21 days. The settings on record: in vivo, 504 h. Type of series: organism-based. Put shortly:
as §3

Series [17] is described as follows: Toxicity in NCI-H1975 xenografted BALB/c mouse assessed as induction of mouse mortality at 4 mg/kg po, qd for 9 days. In kind it is organism-based. The settings on record: in vivo. Put shortly:
(§4)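 Athymic mice received 2 × 10⁶ NCI-H1975 cells subcutaneously in the right flank. When tumours reached 100–300 mm³, mice were randomised into control and treatment groups (n = 6 per group), and controls got vehicle alone. Health was checked daily, and body weight and tumour size were measured on set days during treatment.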

In series [18] the test system is NCI-H1975. Description: Antitumor activity against human NCI-H1975 cells xenografted in BALB/c mouse assessed as tumor growth inhibition at 20 mg/kg po, qd for 21 days relative to control. Type of series: functional. The settings on record: 504 h, read-out: TGI. The essentials: as §1
Series [19] relates to Mus musculus. Nature of the series: Toxicity in human NCI-H1975 cells xenografted BALB/c mouse assessed as body weight changes at 20 mg/kg po, qd for 21 days relative to control. In kind it is organism-based. The settings on record: in vivo, 504 h. Put shortly: as §3
The subject of series [20] is Mus musculus. Nature of the series: Toxicity in human NCI-H1975 cells xenografted BALB/c mouse assessed as mouse mortality at 30 mg/kg po, qd for 21 days measured on day 10 relative to control. Type of series: organism-based. The settings on record: in vivo, 504 h. The essentials:
as §4

Series [21] concerns NCI-H1975. Description: Antitumor activity against human NCI-H1975 cells xenografted in BALB/c mouse assessed as tumor growth inhibition at 10 mg/kg po, qd for 21 days. Type of series: functional, organism-based. Put shortly:
as §1

In series [22] the test system is Mus musculus. Description: Toxicity in NCI-H1975 xenografted BALB/c mouse assessed as body weight change at 10 mg/kg po, qd for 21 days. In kind it is organism-based. The settings on record: in vivo, 504 h. Put shortly:
as §3

The test system of series [23] is Mus musculus. Nature of the series: Toxicity in NCI-H1975 xenografted BALB/c mouse assessed as skin toxicity at 10 mg/kg po, qd for 21 days. The settings on record: in vivo, 504 h. In kind it is organism-based. The essentials:
as §3

Epidermal growth factor receptor, sequence (P00533 whole entry): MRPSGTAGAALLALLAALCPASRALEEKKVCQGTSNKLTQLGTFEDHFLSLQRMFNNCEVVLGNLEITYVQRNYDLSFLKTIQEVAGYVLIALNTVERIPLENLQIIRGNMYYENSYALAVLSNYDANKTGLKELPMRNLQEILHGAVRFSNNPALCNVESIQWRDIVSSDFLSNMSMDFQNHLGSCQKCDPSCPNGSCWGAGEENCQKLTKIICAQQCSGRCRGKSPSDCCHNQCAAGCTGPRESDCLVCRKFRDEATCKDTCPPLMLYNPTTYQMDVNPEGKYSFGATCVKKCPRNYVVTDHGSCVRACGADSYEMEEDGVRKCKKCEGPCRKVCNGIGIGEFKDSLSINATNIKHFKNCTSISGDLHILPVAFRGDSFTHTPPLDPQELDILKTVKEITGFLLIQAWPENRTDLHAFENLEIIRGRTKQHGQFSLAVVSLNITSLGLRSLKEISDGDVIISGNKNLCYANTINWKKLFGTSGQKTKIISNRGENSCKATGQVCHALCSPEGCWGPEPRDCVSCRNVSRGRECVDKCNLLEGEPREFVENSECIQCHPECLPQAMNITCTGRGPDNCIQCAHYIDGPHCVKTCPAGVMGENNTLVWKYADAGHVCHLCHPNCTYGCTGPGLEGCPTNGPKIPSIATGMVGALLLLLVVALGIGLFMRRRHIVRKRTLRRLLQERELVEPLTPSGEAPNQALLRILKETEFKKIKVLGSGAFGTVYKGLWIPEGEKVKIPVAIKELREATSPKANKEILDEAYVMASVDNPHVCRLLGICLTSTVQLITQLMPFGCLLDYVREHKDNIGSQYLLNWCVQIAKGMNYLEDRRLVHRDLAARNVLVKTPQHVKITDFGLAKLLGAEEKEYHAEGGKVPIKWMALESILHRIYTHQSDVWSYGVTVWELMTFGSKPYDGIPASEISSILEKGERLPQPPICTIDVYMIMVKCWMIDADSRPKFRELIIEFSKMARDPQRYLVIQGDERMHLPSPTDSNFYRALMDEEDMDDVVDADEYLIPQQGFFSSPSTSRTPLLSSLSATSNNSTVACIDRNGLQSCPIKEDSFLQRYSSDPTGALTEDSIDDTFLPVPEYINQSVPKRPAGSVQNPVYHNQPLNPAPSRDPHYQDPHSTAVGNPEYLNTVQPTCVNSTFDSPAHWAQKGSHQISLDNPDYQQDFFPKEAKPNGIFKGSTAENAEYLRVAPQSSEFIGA

In the case of `C#Cc1cccc(Nc2ncnc3cc(O[C@H]4CCOC4)c(NC(=O)/C=C/CNC(C)C)cc23)c1`, in series [1], the half-inhibitory concentration (IC50) – broadly, the concentration needed to halve the response being measured – came to 6.4 nM. In addition, in the series on NCI-H1975 [2], the GI50 (as a rule, the concentration giving 50% growth inhibition) amounted to 19.8 nM. Also, the TGI entry in the series on NCI-H1975 [3] is “inactive”. Besides, the AUC(0-t) (usually the area under the concentration-time curve up to a stated or last time point) at 24 h in series [4] was 92.6 ng·h/mL. Besides, the AUC(0-inf) (commonly total exposure, with the tail of the curve extrapolated) in series [5] turned out to be 105 ng·h/mL. Moreover, the MRT (usually the average time that molecules of a dose stay in the body) in series [6] was found to be 2.6 h. In series [7], the half-life is 1.5 h. Moreover, the clearance (commonly the volume of plasma or blood freed of the substance per unit of time) in series [8] was 170 mL/min/kg. For the same compound, the Vd in series [9] was 7.4 L/kg. In addition, in series [10], the bioavailability (in general, the share of a dose that reaches the circulation, judged against a reference dose that is usually intravenous) was below 5%.
With `CN(C)C/C=C/C(=O)Nc1cc2c(Nc3ccc(F)c(Cl)c3)ncnc2cc1O[C@H]1CCOC1` [AFATINIB], in the series on NCI-H1975 [2], the GI50 worked out at 107 nM. This compound also yielded an AUC(0-t) at 24 h in series [4] of 277 ng·h/mL. Further, the AUC(0-inf) in series [5] was found to be 324 ng·h/mL. In series [6], this compound returned an MRT of 10.6 h. Also, the half-life in series [7] was 9.6 h. Further, the clearance in series [8] was 54.2 mL/min/kg. In addition, in [9], the Vd is 10.8 L/kg. In addition, in series [10], the bioavailability is 62.3%.
Take `CCOc1cc2ncnc(Nc3ccc(F)c(Cl)c3)c2cc1NC(=O)/C=C/CNC1CC1`: in series [1], the IC50 worked out at 0.9 nM. For the same compound, the GI50 with NCI-H1975 [2] came out at 11.6 nM. Moreover, the TGI entry in the series on NCI-H1975 [11] is “Active”. Besides, the Activity result in the series on Mus musculus [12], in the series with Mus musculus [13], with Mus musculus [14], in the series on Mus musculus [15] and in the series with Mus musculus [16] was “Toxic” each time. Also, the mortality (usually the share of the test organisms that died) at 216 h in [17] is above 50%.
`CN(C)C/C=C/C(=O)Nc1cc2c(Nc3ccc(F)c(Cl)c3)ncnc2cc1O[C@H]1CCOC1.O=C(O)/C=C\C(=O)O.O=C(O)/C=C\C(=O)O` [AFATINIB DIMALEATE]: in the series on NCI-H1975 [18], the inhibition in vivo at 20 mg/kg was below 50%. Further, the Activity result with Mus musculus [19] is recorded as “Non-toxic”; with Mus musculus [20], “Toxic”.
`CC(C)NC/C=C/C(=O)Nc1cc2c(Nc3ccc(F)c(Cl)c3)ncnc2cc1O[C@H]1CCOC1` displayed an IC50 in [1] of 7 nM. Besides, in the series with NCI-H1975 [2], the GI50 was determined as 22.4 nM. In addition, the TGI result with NCI-H1975 [3] is “inactive”. This compound also gave an AUC(0-t) at 24 h in series [4] of 166 ng·h/mL. In addition, in series [5], the AUC(0-inf) was 197 ng·h/mL. This compound had an MRT in series [6] of 8.8 h. The half-life in [7] is 9.9 h. Moreover, the clearance in series [8] is 90 mL/min/kg. The Vd in series [9] is 6.5 L/kg. Further, the bioavailability in [10] is below 5%.
`C#Cc1cccc(Nc2ncnc3cc(OC)c(NC(=O)/C=C/CNC4CC4)cc23)c1` gave an IC50 in series [1] of 7.9 nM. Also, in the series with NCI-H1975 [2], the GI50 is 18.9 nM. The TGI entry in the series with NCI-H1975 [21] is “Active”. In addition, the results for the Activity result with Mus musculus [22] and in the series with Mus musculus [23] were “Non-toxic” and “Toxic”, respectively.
